Assay results as given in ChEMBL document CHEMBL1143703, “Linear TMC-95-based proteasome inhibitors” (J Med Chem, 2007).
pIC50, pKi: −log10 of the molar value. Calls of active or inactive are those of the source. No cut-off for these calls is given here. Residues, ends and D or L forms follow the SMILES beside them. *: point of attachment. Boc = CC(C)(C)OC(=O)*; NHBn = c1ccc(CN*)cc1; NHPh = c1ccc(N*)cc1; Bn = c1ccc(C*)cc1

What was measured:
Oryctolagus cuniculus [1] = organism: Oryctolagus cuniculus; assay: Inhibition of post acid activity of rabbit reticulocyte 20S proteasome at 100 uM
Oryctolagus cuniculus [2] = organism: Oryctolagus cuniculus; assay: Activation of chymotrypsin-like activity of rabbit reticulocyte 20S proteasome relative to control
Oryctolagus cuniculus [3] = organism: Oryctolagus cuniculus; assay: Activation of trypsin-like activity of rabbit reticulocyte 20S proteasome relative to control
Method in brief: (§1)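 Trypsin-like site: proteasome exposed to 0.1-100 µM compound, fluorogenic substrate hydrolysis read 1 h at 37 °C in pH 7.5 20 mM Tris, 1 mM DTT, 10% glycerol without SDS; 3% DMSO final. Initial rates relative to untreated control: >100% expressed as activation factor, <100% as inhibition; Ki via Vi/V0 = 1/(1+[I]/Ki(app)) or IC50 = Ki(1+[S]/Km).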

[4] = Inhibition of post acid activity of rabbit reticulocyte 20S proteasome; set-up: species or system Oryctolagus cuniculus
[5] = Stability in RPMI medium in presence of 20% fetal calf serum; type: ADME; conditions: cattle, RPMI medium with 20% fetal calf serum
Method in brief: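 Compound incubated up to 2 days at 37 °C in RPMI with 20% fetal calf serum. Stopped with ethanol, centrifuged at 4 °C, supernatant analysed by RP-HPLC. Half-life from linear least-squares fit of log[I] versus time, at least five points.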

[6] = Inhibition of chymotrypsin-like activity of rabbit reticulocyte 20S proteasome; set-up: species or system Oryctolagus cuniculus
[7] = Inhibition of trypsin-like activity of rabbit reticulocyte 20S proteasome; set-up: species or system Oryctolagus cuniculus; method in brief: as §1
Oryctolagus cuniculus [8] = organism: Oryctolagus cuniculus; assay: Inhibition of chymotrypsin-like activity of rabbit reticulocyte 20S proteasome at 100 uM
Oryctolagus cuniculus [9] = organism: Oryctolagus cuniculus; assay: Inhibition of trypsin-like activity of rabbit reticulocyte 20S proteasome at 100 uM; method in brief: as §1
HeLa [10] = assay: Cytotoxicity against human HeLa cells at 50 uM after 48 hrs by MTT assay; type: functional, cell-based
Method in brief: (§2)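 5 × 10^3 cells grown in triplicate 48 h with or without 50 µM inhibitor. Media: DMEM for HeLa and T-47D; MEM for HEK-293, HuH7 and Hep G2; McCoy for HCT-116; each with 10% FBS, 5% CO2. Survival read by MTT metabolism at 37 °C, relative to DMSO-only control.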

HEK293 = assay: Cytotoxicity against human HEK293 cells at 50 uM after 48 hrs by MTT assay; type: functional, cell-based; method in brief: as §2
Huh-7 = assay: Growth inhibition of human HuH7 cells at 50 uM after 48 hrs by MTT assay; type: functional, cell-based; method in brief: as §2
HCT-116 = assay: Growth inhibition of human HCT116 cells at 50 uM after 48 hrs by MTT assay; type: functional, cell-based; method in brief: as §2
T47D = assay: Growth inhibition of human T47D cells at 50 uM after 48 hrs by MTT assay; type: functional, cell-based; method in brief: as §2
HepG2 = assay: Growth inhibition of human HepG2 cells at 50 uM after 48 hrs by MTT assay; type: functional, cell-based; method in brief: as §2
HeLa [11] = assay: Cytotoxicity against human HeLa cells by MTT assay; type: functional, cell-based

Row | SMILES | inhibition (Oryctolagus cuniculus [1]) | Fold change (Oryctolagus cuniculus [2]) | Fold change (Oryctolagus cuniculus [3]) | pKi [4] | pKi [6] | further results
1 | CC(C)(C)OC(=O)N[C@@H](Cc1ccc(OCc2ccccc2)cc1)C(=O)N[C@@H](CC(N)=O)C(=O)N[C@@H](Cc1c[nH]c2ccccc12)C(=O)Nc1ccccc1 (Boc-Tyr(Bn)-Asn-Trp-NHPh) | < 20% | 1.5 | 1.6 | < 4.00 | – | –
2 | CC(C)(C)OC(=O)N[C@@H](Cc1ccc(OCc2ccccc2)cc1)C(=O)N[C@@H](CC(N)=O)C(=O)N[C@@H](Cc1c[nH]c2ccccc12)C(=O)NCc1ccccc1 (Boc-Tyr(Bn)-Asn-Trp-NHBn) | – | – | 2.2 | 4.07 | 4.23 | half-life [5]: 6.5 h
3 | CC(C)C[C@H](NC(=O)[C@H](Cc1ccc(OCc2ccccc2)cc1)NC(=O)OC(C)(C)C)C(=O)N[C@@H](Cc1c[nH]c2ccccc12)C(=O)NCc1ccccc1 (Boc-Tyr(Bn)-Leu-Trp-NHBn) | < 20% | 1.3 | 1.9 | < 4.00 | – | –
4 | CC(C)(C)OC(=O)NCCCCNC(=O)[C@H](Cc1c[nH]c2ccccc12)NC(=O)[C@H](CCCCNC(=O)OC(C)(C)C)NC(=O)[C@H](Cc1ccc(OCc2ccccc2)cc1)NC(=O)OC(C)(C)C | < 20% | 1.6 | 1.9 | < 4.00 | – | –
5 | C[C@H](NC(=O)[C@H](Cc1ccc(OCc2ccccc2)c(I)c1)NC(=O)OC(C)(C)C)C(=O)N[C@@H](Cc1c[nH]c2c(Br)cccc12)C(=O)O | – | – | – | 5.55 | 5.80 | pKi [7]: 5.52; half-life [5]: 37 h
6 | C[C@H](NC(=O)[C@H](Cc1ccc(OCc2ccccc2)cc1)NC(=O)OC(C)(C)C)C(=O)N[C@@H](Cc1c[nH]c2ccccc12)C(=O)NCCCCNC(=O)OC(C)(C)C | < 20% | 1.5 | 3.2 | < 4.00 | – | –
7 | CC(C)(C)OC(=O)N[C@@H](Cc1ccc(OCc2ccccc2)cc1)C(=O)N[C@@H](CCCN(C(=N)NC(=O)OCc1ccccc1)C(=O)OCc1ccccc1)C(=O)N[C@@H](Cc1c[nH]c2ccccc12)C(=O)Nc1ccc(O)cc1 | < 20% | – | – | < 4.00 | < 4.00 | pKi [7]: < 4.00; inhibition (Oryctolagus cuniculus [8]): < 20%; inhibition (Oryctolagus cuniculus [9]): < 20%
8 | CC(C)(C)OC(=O)NCCCC[C@H](NC(=O)[C@H](Cc1ccc(OCc2ccccc2)cc1)NC(=O)OC(C)(C)C)C(=O)N[C@@H](Cc1c[nH]c2ccccc12)C(=O)NCc1ccccc1 (Boc-Tyr(Bn)-Lys(Boc)-Trp-NHBn) | < 20% | 1.3 | 1.8 | < 4.00 | – | –
9 | C[C@H](NC(=O)[C@H](Cc1ccc(OCc2ccccc2)cc1)NC(=O)OC(C)(C)C)C(=O)N[C@@H](Cc1c[nH]c2ccccc12)C(=O)Nc1ccccc1 (Boc-Tyr(Bn)-Ala-Trp-NHPh) | < 20% | 1.4 | 1.6 | < 4.00 | – | –
10 | C[C@H](NC(=O)[C@H](Cc1ccc(OCc2ccccc2)cc1)NC(=O)OC(C)(C)C)C(=O)N[C@@H](Cc1c[nH]c2ccccc12)C(=O)Nc1ccc(O)cc1 | – | – | – | 6.00 | 4.18 | pKi [7]: < 4.00; inhibition (Oryctolagus cuniculus [9]): < 20%; Activity (HeLa [10]): Active; Activity (HEK293): Active; Activity (Huh-7): Active; Activity (HCT-116): Active; Activity (T47D): Active; Activity (HepG2): inactive; pIC50 (HeLa [11]): 4.82
11 | CC(C)(C)OC(=O)NCCCCNC(=O)[C@H](Cc1c[nH]c2ccccc12)NC(=O)[C@H](CC(N)=O)NC(=O)[C@H](Cc1ccc(OCc2ccccc2)cc1)NC(=O)OC(C)(C)C | < 20% | 1.6 | 2.2 | < 4.00 | – | –
